# Publication PMC4191588 (Journal of Medicinal Chemistry, 2014)
# Columns and labels:
# H1299 cells = assay: Colony formation assay in H1299 cells; type: cell-based, human; details: for reduction of colony formation / effect on cell survival (in words): H1299 cells, 5 μM, 7 days; for reduction of colony formation: relative to DMSO
# Ub-PCNA in H1299 cells = assay: Western blot of monoubiquitinated PCNA; type: cell-based, human; details: 4 hr; for change in Ub-PCNA (in words): H1299 cells, 1, 5, and 25 µM; for lowest concentration at which an increase in Ub-PCNA was observed: H1299 cells
# Ca^2+ channel = assay: CEREP LeadProfilingScreen2 radioligand binding; details: 10 μM, duplicate
# Outline: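 Test compound run at 10 μM in a commercial lead-profiling panel of 80 GPCRs, ion channels and transporters.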
# Caco-2 = Caco-2 permeability; type: in vitro ADME
# [1] = Aqueous chemical stability; type: physicochemical; details: aqueous solution at room temperature
# Mouse plasma stability = type: in vitro ADME
# [2] = Preliminary in vivo PK studies
# USP1/UAF1 = USP1/UAF1 (Homo sapiens, UniProt O94782); assay: USP1/UAF1 quantitative high-throughput screening; type: biochemical
# USP1/UAF1, sequence (O94782 whole entry): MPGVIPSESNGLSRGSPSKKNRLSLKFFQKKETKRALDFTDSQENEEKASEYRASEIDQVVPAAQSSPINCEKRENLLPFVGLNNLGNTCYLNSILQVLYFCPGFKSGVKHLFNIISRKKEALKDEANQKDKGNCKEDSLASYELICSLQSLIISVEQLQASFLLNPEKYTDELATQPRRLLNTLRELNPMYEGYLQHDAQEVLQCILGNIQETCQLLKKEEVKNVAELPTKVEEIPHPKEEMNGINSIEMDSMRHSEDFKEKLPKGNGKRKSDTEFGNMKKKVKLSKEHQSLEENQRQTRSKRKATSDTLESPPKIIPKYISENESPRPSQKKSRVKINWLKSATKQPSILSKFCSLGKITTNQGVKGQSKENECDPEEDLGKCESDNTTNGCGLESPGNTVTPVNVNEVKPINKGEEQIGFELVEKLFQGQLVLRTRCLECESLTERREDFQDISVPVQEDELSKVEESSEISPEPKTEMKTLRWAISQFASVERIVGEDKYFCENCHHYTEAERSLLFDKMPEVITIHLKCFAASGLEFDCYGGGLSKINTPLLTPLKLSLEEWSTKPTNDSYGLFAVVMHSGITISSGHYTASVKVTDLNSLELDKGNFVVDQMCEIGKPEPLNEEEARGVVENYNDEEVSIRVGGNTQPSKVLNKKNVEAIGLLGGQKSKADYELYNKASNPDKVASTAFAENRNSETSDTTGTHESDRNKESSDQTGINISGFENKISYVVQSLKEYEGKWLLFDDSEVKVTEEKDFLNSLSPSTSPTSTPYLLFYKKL
# USP1/UAF1, sequence (Q8TAF3 whole entry partner): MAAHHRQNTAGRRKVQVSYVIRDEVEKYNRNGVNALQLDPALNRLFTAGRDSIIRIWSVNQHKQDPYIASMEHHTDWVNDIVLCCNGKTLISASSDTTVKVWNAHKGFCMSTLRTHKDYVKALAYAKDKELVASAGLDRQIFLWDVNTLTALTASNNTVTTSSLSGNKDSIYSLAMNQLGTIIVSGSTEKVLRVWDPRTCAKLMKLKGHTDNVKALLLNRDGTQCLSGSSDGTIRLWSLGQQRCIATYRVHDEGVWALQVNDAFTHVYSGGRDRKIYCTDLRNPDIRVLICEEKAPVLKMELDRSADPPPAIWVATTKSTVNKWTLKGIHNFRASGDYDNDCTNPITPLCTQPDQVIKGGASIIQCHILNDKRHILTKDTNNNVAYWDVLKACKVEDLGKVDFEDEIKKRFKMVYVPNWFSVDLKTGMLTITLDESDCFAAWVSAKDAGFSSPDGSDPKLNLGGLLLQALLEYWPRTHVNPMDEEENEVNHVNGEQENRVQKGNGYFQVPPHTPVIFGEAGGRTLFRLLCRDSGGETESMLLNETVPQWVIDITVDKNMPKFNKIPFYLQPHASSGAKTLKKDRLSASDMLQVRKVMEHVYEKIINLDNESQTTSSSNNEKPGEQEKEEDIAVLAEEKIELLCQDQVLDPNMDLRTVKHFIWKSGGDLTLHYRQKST
# small panel of DUBs = details: cited from earlier work
# 451 kinases = details: cited from earlier work
structure (smiles),measurement,setting,value
"COc1cnc(-c2ccccc2C(C)C)nc1NCc1ccc(-c2cccnc2)cc1 [Compound 49, 2-(2-Isopropylphenyl)-5-methoxy-N-(4-(pyridin-3-yl)benzyl)pyrimidin-4-amine]",reduction of colony formation,H1299 cells,greater than 70%
"Cc1cnc(-c2ccccc2C(C)C)nc1NCc1ccc(-n2ccnn2)cc1 [Compound 70, N-(4-(1H-1,2,3-Triazol-1-yl)benzyl)-5-methyl-2-(2-isopropylphenyl)pyrimidin-4-amine]",change in Ub-PCNA (in words),Ub-PCNA in H1299 cells,dose-dependent increase in Ub-PCNA
same,lowest concentration at which an increase in Ub-PCNA was observed,Ub-PCNA in H1299 cells,1 µM
same,reduction of colony formation,H1299 cells,greater than 70%
same,inhibition of Ca^2+ channel,Ca^2+ channel,> 50%
same,Caco-2 (A→B) Papp,Caco-2,22.98 10^–6 cm/s
same,"stability in PBS buffer, assay buffer, pH 2, pH 9 (in words)",[1],stable
same,stability in mouse plasma (in words),Mouse plasma stability,stable
same,clearance,[2],> 70 mL/min/kg
"CC(C)c1ccccc1-c1nc(NCc2ccc(-c3cccnc3)cc2)c2occc2n1 [Compound 48, 2-(2-Isopropylphenyl)-N-(4-(pyridin-3-yl)benzyl)furo[3,2-d]pyrimidin-4-amine]",reduction of colony formation,H1299 cells,greater than 70%
FC(F)(F)c1cccc(-c2nc(NCc3ccc(-c4cccnc4)cc3)c3ccccc3n2)c1 [Compound 22],activity toward USP1/UAF1 (in words),USP1/UAF1,inactivity
"Cc1cnc(-c2ccccc2C(C)C)nc1NCC1CCN(c2cccnc2)CC1 [Compound 64, 2-(2-Isopropylphenyl)-5-methyl-N-((1-(pyridin-3-yl)piperidin-4-yl)methyl)pyrimidin-4-amine]",change in Ub-PCNA (in words),Ub-PCNA in H1299 cells,dose-dependent increase in Ub-PCNA
same,lowest concentration at which an increase in Ub-PCNA was observed,Ub-PCNA in H1299 cells,1 µM
same,reduction of colony formation,H1299 cells,greater than 70%
"Cc1cnc(-c2ccccc2C2COC2)nc1NCc1ccc(-c2cccnc2)cc1 [Compound 72, 5-methyl-2-(2-(oxetan-3-yl)phenyl)-N-(4-(pyridin-3-yl)benzyl)pyrimidin-4-amine]",activity toward USP1/UAF1 (in words),USP1/UAF1,lost all activity
"FC(F)(F)c1ccccc1-c1nc(NCc2cccs2)c2ccccc2n1 [Compound 1, N-(Thiophen-2-ylmethyl)-2-(2-(trifluoromethyl)phenyl)quinazolin-4-amine]",change in Ub-PCNA (in words),Ub-PCNA in H1299 cells,dose-dependent increase in Ub-PCNA
same,effect on cell survival (in words),H1299 cells,minimal
same,activity against a small panel of DUBs,small panel of DUBs,no significant activity
same,appreciable inhibition among 451 kinases,451 kinases,only one of 451 kinases
Cc1cnc(-c2ccccc2C(C)C)nc1NCC1CCN(C)CC1 [Compound 58],activity toward USP1/UAF1 (in words),USP1/UAF1,complete loss of activity
"Cc1cnc(-c2ccccc2C2COC2)nc1NCc1ccc(-n2ccnn2)cc1 [Compound 77, N-(4-(1H-1,2,3-Triazol-1-yl)benzyl)-5-methyl-2-(2-(oxetan-3-yl)phenyl)pyrimidin-4-amine]",activity toward USP1/UAF1 (in words),USP1/UAF1,lost all activity
same,effect on cell survival (in words),H1299 cells,no effect
same,EC50,"H1299 cells; Homo sapiens, NCI-H1299, read-out: EC50 cell survival (colony formation)",> 25 µM
FC(F)(F)c1ccc(-c2nc(NCc3ccc(-c4cccnc4)cc3)c3ccccc3n2)cc1 [Compound 23],activity toward USP1/UAF1 (in words),USP1/UAF1,inactivity
"Cc1cnc(-c2ccccc2C(C)C)nc1NCc1ccc(-n2ccnc2)cc1 [Compound 69, N-(4-(1H-Imidazol-1-yl)benzyl)-2-(2-isopropylphenyl)-5-methylpyrimidin-4-amine]",reduction of colony formation,H1299 cells,greater than 70%
